Source: ChEMBL document CHEMBL1250450, “Well-defined regions of the Plasmodium falciparum reticulocyte binding protein homologue 4 mediate interaction with red blood cell membrane” (J Med Chem, 2010)
Active and inactive are the calls of the source. Residues, ends and D or L forms follow the SMILES beside them.

Experiments:
[1] = species on record: Homo sapiens; test: Binding affinity of radio labeled compound to 22 kDa RBC membrane receptor in human RBC cross-linked with bis-(sulfosuccinimidyl)suberate by autoradiography using SDS-PAGE
Method in brief: (§1)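 Radioiodinated peptide (chloramine-T method) incubated with 2.1 × 10^7 human RBCs, then cross-linked with BS3 (1 mg/mL) for 1 h at 4 °C. Reaction stopped with Tris-HCl. Membranes lysed (Tris/NaCl/EDTA/PMSF), mixed with Laemmli buffer, spun 15000g for 15 min, resolved on 12% SDS-PAGE against prestained markers.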

[2] = species on record: Homo sapiens; test: Binding affinity to RBC membrane receptor in 1 mg/mL chymotrypsin pretreated human RBC relative to untreated RBC
Method in brief: (§2)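 Human RBCs (60% hematocrit) treated 1 h at 37 °C with neuraminidase (150 μU/mL), chymotrypsin (1 mg/mL) or trypsin (1 mg/mL). Standard radiolabeled-peptide binding then run on treated cells at 20% hematocrit. Binding expressed relative to untreated RBCs set as 100%.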

[3] = species on record: Homo sapiens; test: Binding affinity of radio labeled compound to 32 kDa RBC membrane receptor in human RBC cross-linked with bis-(sulfosuccinimidyl)suberate by autoradiography using SDS-PAGE; method in brief: as §1
[4] = tested on: Plasmodium falciparum; test: Antiplasmodial activity against Plasmodium falciparum FCB2 assessed as inhibition of merozoite invasion of human erythrocytes at 200 uM after 18 hrs using hydroethidine staining by flow cytometry; assay type: functional; details: FCB2, 18 h
Method in brief: (§3)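 Schizont-synchronized P. falciparum FCB-2 cultures incubated in triplicate with peptide (100 and 200 μM) using normal RBCs or, for the neuraminidase line, neuraminidase-treated RBCs. 37 °C for 18 h under 5% O2, 5% CO2, 90% N2. Cells washed with PBS, hydroethidine-labeled, read by flow cytometry (FL2). Inhibition controls were EGTA- and chloroquine-treated infected RBCs; uninfected RBCs served as invasion control.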

[5] = Binding affinity to RBC membrane receptor in human RBC assessed as dissociation constant by gamma counter
Method in brief: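 Saturation assay: 7.5 × 10^7 human RBCs incubated in triplicate with 125I-peptide over 0-2200 nM, with or without 6 nmol unlabeled peptide. Cells washed in HBS and counted by gamma counter. Kd, Hill coefficient and sites per cell came from Hill analysis.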

[6] = tested on: Plasmodium falciparum; test: Antiplasmodial activity against Plasmodium falciparum FCB2 assessed as inhibition of merozoite invasion of neuraminidase pretreated human erythrocytes at 200 uM after 18 hrs using hydroethidine staining by flow cytometry; assay type: functional; method in brief: as §3
[7] = species on record: Homo sapiens; test: Binding affinity to RBC membrane receptor in human RBC assessed as specific binding activity measured as ratio of specifically bound peptide/added peptide by gamma counter
Method in brief: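 1 × 10^8 healthy-donor RBCs incubated in triplicate with four rising concentrations of 125I-peptide (0-560 nM), with or without unlabeled peptide, then washed in HBS (pH 7.4) and gamma-counted. Specific binding (total minus nonspecific) plotted against added peptide; the slope is the specific binding activity. The HABP cutoff is ≥2%.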

[8] = species on record: Homo sapiens; test: Binding affinity of radio labeled compound to 20 kDa RBC membrane receptor in human RBC cross-linked with bis-(sulfosuccinimidyl)suberate by autoradiography using SDS-PAGE; method in brief: as §1
[9] = species on record: Homo sapiens; test: Binding affinity of radio labeled compound to 25 kDa RBC membrane receptor in human RBC cross-linked with bis-(sulfosuccinimidyl)suberate by autoradiography using SDS-PAGE; method in brief: as §1
[10] = species on record: Homo sapiens; test: Binding affinity to RBC membrane receptor in 150 uU/mL neuraminidase pretreated human RBC relative to untreated RBC; method in brief: as §2
[11] = species on record: Homo sapiens; test: Binding affinity to RBC membrane receptor in 1 mg/mL trypsin pretreated human RBC relative to untreated RBC; method in brief: as §2
[12] = tested on: Plasmodium falciparum; test: Antiplasmodial activity against Plasmodium falciparum FCB2 assessed as inhibition of merozoite invasion of human erythrocytes at 1.85 mg/mL after 18 hrs using hydroethidine staining by flow cytometry; assay type: functional; set-up: scale not given: the % may be the effect or the level left; method in brief: as §3
[13] = tested on: Plasmodium falciparum; test: Antiplasmodial activity against Plasmodium falciparum FCB2 assessed as inhibition of merozoite invasion of human erythrocytes at 0.93 mg/mL after 18 hrs using hydroethidine staining by flow cytometry; assay type: functional; set-up: scale not given: the % may be the effect or the level left; method in brief: as §3
[14] = tested on: Plasmodium falciparum; test: Antiplasmodial activity against Plasmodium falciparum FCB2 assessed as inhibition of merozoite invasion of human erythrocytes at 1.9 mg/mL after 18 hrs using hydroethidine staining by flow cytometry; assay type: functional; set-up: scale not given: the % may be the effect or the level left; method in brief: as §3

**Q.** With `CC[C@H](C)[C@H](NC(=O)[C@H](CC(=O)O)NC(=O)[C@H](CC(=O)O)NC(=O)[C@@H](NC(=O)[C@H](Cc1ccc(O)cc1)NC(=O)[C@H](CCCCN)NC(=O)[C@H](CCCCN)NC(=O)[C@@H](NC(=O)[C@H](CC(N)=O)NC(=O)[C@@H](NC(=O)[C@@H](N)CS)[C@@H](C)O)[C@@H](C)CC)[C@@H](C)O)C(=O)N[C@@H](CS)C(=O)N[C@@H](CC(C)C)C(=O)N[C@@H](CO)C(=O)N[C@H](C(=O)N[C@@H](CCCCN)C(=O)N1CCC[C@H]1C(=O)N[C@@H](CCCCN)C(=O)N[C@@H](C)C(=O)N[C@@H](CC(C)C)C(=O)O)[C@@H](C)CC` (H-CTNIKKYTDDICLSIKPKAL-OH) as the compound, how does the Activity [1] read?
**A.** Active

**Q.** What about the Activity [2] of the same compound?
**A.** 52.8%

**Q.** And the Activity [3]?
**A.** Active

**Q.** What about the inhibition at 200 µM [4] of the same compound?
**A.** 52%

**Q.** And the Kd [5]?
**A.** 0.87 µM

**Q.** What about the inhibition at 200 µM [6] of the same compound?
**A.** 47%

**Q.** And the Activity [7]?
**A.** > 2%

**Q.** What about the Activity [8] of the same compound?
**A.** Active

**Q.** And the Activity [9]?
**A.** Active

**Q.** And the Activity [10]?
**A.** 101%

**Q.** And the Activity [11]?
**A.** 172%

**Q.** With `CCN(CC)CCCC(C)Nc1ccnc2cc(Cl)ccc12` (centres undefined) [CHLOROQUINE] as the compound, how does the Activity [12] read?
**A.** 97%

**Q.** What about the Activity [13] of the same compound?
**A.** 96%

**Q.** For `O=C(O)CN(CCOCCOCCN(CC(=O)O)CC(=O)O)CC(=O)O` [EGTAZIC ACID], which Activity [14] is on record?
**A.** 90%

**Q.** For H-CIQIKKKVDELYNIYDQLFK-OH, which Activity [1] is on record?
**A.** Active

**Q.** And the Activity [2]?
**A.** 53.3%

**Q.** What about the Activity [3] of the same compound?
**A.** Active

**Q.** What about the inhibition at 200 µM [4] of the same compound?
**A.** 46%

**Q.** And the inhibition at 200 µM [6]?
**A.** 50%

**Q.** What about the Activity [7] of the same compound?
**A.** > 2%

**Q.** And the Activity [8]?
**A.** Active

**Q.** And the Activity [9]?
**A.** Active

**Q.** What about the Activity [10] of the same compound?
**A.** 80.7%

**Q.** What about the Activity [11] of the same compound?
**A.** 75.2%

**Q.** For H-KHIVNKIQENFKLNQNKYIH-OH, which Activity [2] is on record?
**A.** 132%

**Q.** And the inhibition at 200 µM [4]?
**A.** 51%

**Q.** What about the Kd [5] of the same compound?
**A.** 0.59 µM

**Q.** What about the inhibition at 200 µM [6] of the same compound?
**A.** 51%

**Q.** And the Activity [7]?
**A.** > 2%

**Q.** And the Activity [10]?
**A.** 115%

**Q.** What about the Activity [11] of the same compound?
**A.** 94.1%

**Q.** With H-KIMQNIQQTTNRLKINIKKIY-OH as the compound, how does the Activity [2] read?
**A.** 60.1%

**Q.** What about the inhibition at 200 µM [4] of the same compound?
**A.** 54%

**Q.** What about the Kd [5] of the same compound?
**A.** 0.75 µM

**Q.** What about the inhibition at 200 µM [6] of the same compound?
**A.** 46%

**Q.** And the Activity [7]?
**A.** > 2%

**Q.** And the Activity [10]?
**A.** 129%

**Q.** And the Activity [11]?
**A.** 15.2%

**Q.** With H-LFDYTHLWDNAQFTRTKENI-OH as the compound, how does the Activity [2] read?
**A.** 31.4%

**Q.** What about the inhibition at 200 µM [4] of the same compound?
**A.** 50%

**Q.** And the Kd [5]?
**A.** 1.2 µM

**Q.** And the inhibition at 200 µM [6]?
**A.** 58%

**Q.** And the Activity [7]?
**A.** > 2%

**Q.** What about the Activity [10] of the same compound?
**A.** 166%

**Q.** What about the Activity [11] of the same compound?
**A.** 24.9%

**Q.** With H-LNFTHKTIQQILQQQYKNNT-OH as the compound, how does the Activity [2] read?
**A.** 79.7%

**Q.** What about the inhibition at 200 µM [4] of the same compound?
**A.** 45%

**Q.** What about the Kd [5] of the same compound?
**A.** 0.85 µM

**Q.** And the inhibition at 200 µM [6]?
**A.** 47%

**Q.** And the Activity [7]?
**A.** > 2%

**Q.** And the Activity [10]?
**A.** 94.9%

**Q.** What about the Activity [11] of the same compound?
**A.** 43%

**Q.** What does the source list for H-LNTILHRNEQTKNATRSYNM-OH?
**A.** Activity [2]: 22.5%; inhibition at 200 µM [4]: 47%; Kd [5]: 0.85 µM; inhibition at 200 µM [6]: 46%; Activity [7]: > 2%; Activity [10]: 92.2%; Activity [11]: 43.9%

**Q.** Which results are given for H-QEKNTLAQFLYNADIKKYID-OH?
**A.** Activity [1]: Active; Activity [2]: 0.01%; Activity [3]: Active; inhibition at 200 µM [4]: 38%; inhibition at 200 µM [6]: 53%; Activity [7]: > 2%; Activity [8]: Active; Activity [9]: Active; Activity [10]: 110%; Activity [11]: 1.01%

**Q.** For H-QEQNRIYNELQNKIKQIKNV-OH, which Activity [1] is on record?
**A.** Active

**Q.** And the Activity [2]?
**A.** 102%

**Q.** What about the Activity [3] of the same compound?
**A.** Active

**Q.** What about the inhibition at 200 µM [4] of the same compound?
**A.** 85%

**Q.** And the Kd [5]?
**A.** 0.88 µM

**Q.** And the inhibition at 200 µM [6]?
**A.** 88%

**Q.** And the Activity [7]?
**A.** > 2%

**Q.** What about the Activity [8] of the same compound?
**A.** Active

**Q.** What about the Activity [9] of the same compound?
**A.** Active

**Q.** What about the Activity [10] of the same compound?
**A.** 93%

**Q.** What about the Activity [11] of the same compound?
**A.** 32%

**Q.** Which results are given for H-QIYKNELKDRIKETQTKINL-OH?
**A.** Activity [1]: Active; Activity [2]: 288%; Activity [3]: Active; inhibition at 200 µM [4]: 47%; Kd [5]: 0.59 µM; inhibition at 200 µM [6]: 49%; Activity [7]: > 2%; Activity [8]: Active; Activity [9]: Active; Activity [10]: 128%; Activity [11]: 0.03%

**Q.** Which Activity [2] does the source give for H-YDKLNEHVINNLYTKSKDSL-OH here?
**A.** 26.3%

**Q.** What about the inhibition at 200 µM [4] of the same compound?
**A.** 43%

**Q.** And the Kd [5]?
**A.** 0.48 µM

**Q.** What about the inhibition at 200 µM [6] of the same compound?
**A.** 39%

**Q.** What about the Activity [7] of the same compound?
**A.** > 2%

**Q.** And the Activity [10]?
**A.** 312%

**Q.** What about the Activity [11] of the same compound?
**A.** 16.7%

**Q.** For H-YNKNNIKDIYQQFKNIQQQL-OH, which Activity [1] is on record?
**A.** Active

**Q.** And the Activity [2]?
**A.** 114%

**Q.** What about the Activity [3] of the same compound?
**A.** Active

**Q.** What about the inhibition at 200 µM [4] of the same compound?
**A.** 46%

**Q.** What about the Kd [5] of the same compound?
**A.** 0.4 µM

**Q.** What about the inhibition at 200 µM [6] of the same compound?
**A.** 49%

**Q.** What about the Activity [7] of the same compound?
**A.** > 2%

**Q.** What about the Activity [8] of the same compound?
**A.** Active

**Q.** What about the Activity [9] of the same compound?
**A.** Active

**Q.** And the Activity [10]?
**A.** 153%

**Q.** What about the Activity [11] of the same compound?
**A.** 87%
